The values below come from ChEMBL document CHEMBL4325910, “Design and synthesis of rosiglitazone-ferulic acid-nitric oxide donor trihybrids for improving glucose tolerance” (Eur J Med Chem, 2019).

Series [1] can be described thus: Metabolic stability in simulated intestinal fluid at pH 6.8 measured after 16 hrs by HPLC analysis. It is filed as ADME. The following applies: read-out: Stability. In a few lines: (§1)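 Gastric fluid was 1% pepsin in water, pH 1.5. Intestinal fluid was 1% trypsin with 0.68% KH2PO4, pH 6.8. Compound (100 mM DMSO stock) was diluted 1:1000 into each, in triplicate. Incubation was at 37 °C for 0, 2, 4, 6, 16 or 24 h. Acetonitrile (3 volumes) stopped it, then HPLC at 254 nm.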

The nature of series [2]: Metabolic stability in simulated intestinal fluid at pH 6.8 measured after 4 hrs by HPLC analysis. The class given is ADME. The following applies: read-out: Stability. In a few lines:
as §1

Series [3] is described as follows: Metabolic stability in simulated intestinal fluid at pH 6.8 measured after 2 hrs by HPLC analysis. As to conditions: read-out: Stability. The class given is ADME. In a few lines: as §1
The test system of series [4] is Mus musculus. Description: Antidiabetic activity in spontaneous db/db BKS.Cg-Dock7m +/+ Leprdb/J mouse assessed as decrease in blood glucose AUC at 10 to 20 mg/kg, po administered as daily dose via gavage for 18 days measured on day 12 up to 120 mins post glucose challenge by oral glucose tolerance test. The class given is functional, organism-based. An outline of the steps:
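Male db/db mice (BKS.Cg-Dock7m +/+ Leprdb/J), 6 weeks old on purchase, randomized, n=8 per group. Dosed by gavage in 0.5% CMC-Na daily for 18 consecutive days. Vehicle-dosed db/db and C57BL/6 mice served as model and control. Fasting glucose was read by glucometer every three days. On day 12, after an overnight fast, 2 g/kg glucose was given orally. Blood glucose was read at 0–120 min and AUC calculated. Mean ± SEM.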

The subject of series [5] is Mus musculus. Description: Effect on lipid metabolism in spontaneous db/db BKS.Cg-Dock7m +/+ Leprdb/J mouse assessed as decrease in serum triglyceride level at 27 umol/kg, po administered as daily dose via gavage for 18 days. The class given is functional, organism-based. An outline of the steps: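 db/db mice were gavaged daily for 18 days in 0.5% CMC-Na (n=8 per group), with a vehicle model group. On day 19, blood was collected and serum prepared by centrifugation. Serum triglyceride and HDL were then measured.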

The test system of series [6] is 3T3-L1. Description: Induction of nitric oxide production in TNF-alpha-induced insulin resistant mouse 3T3L1 cells at 3 to 10 uM after 0.5 to 6 hrs by DAF-FM-2DA dye based fluorescence assay. The class given is functional, cell-based. In a few lines:
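Insulin-resistant 3T3-L1 adipocytes (TNF-α 4 ng/mL, 4 days) were treated for varying times, with or without 20 μM C-PTIO. Vehicle was DMSO 0.1% or NaOH 10 μM. Cells were washed in KRP, loaded with 10 μM DAF-FM-2DA in pH 7.4 PBS at 37 °C for 30 min, and read at Ex/Em 485/515 nm. Three experiments.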

Series [7] in a line: Metabolic stability in simulated gastric fluid at pH 1.5 measured after 6 hrs by HPLC analysis. It is filed as ADME. As to conditions: read-out: Stability. An outline of the steps: as §1
Series [8] is described as follows: Metabolic stability in human liver microsomes after 2 hrs in presence of NADPH by HPLC analysis. It is filed as ADME, Microsome. As to conditions: read-out: Stability. In a few lines: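 Compound (100 mM DMSO stock) was added in triplicate to 0.1 M phosphate buffer pH 7.4 with 3.3 mM MgCl2 and human liver microsomes, then preincubated 5 min at 37 °C. NADPH (1.3 mM stock) was added and incubation continued 0, 0.5, 1, 2 or 6 h. Acetonitrile quench, then HPLC at 254 nm.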
A general note: Liver microsomes are vesicles of endoplasmic reticulum, rich in cytochrome P450 enzymes.

Series [9] is described as follows: Toxicity in spontaneous db/db BKS.Cg-Dock7m +/+ Leprdb/J mouse assessed as reduction in serum hematocrit value at 13.5 to 27 umol/kg, po administered as daily dose via gavage treated for 18 days. It is filed as organism-based. As to conditions: in vivo, 432 h.
Series [10] has as its system Platelet. Description: Antiplatelet activity in platelet rich plasma (unknown origin) assessed as inhibition of arachidonic acid-induced platelet aggregation at 0.2 mM relative to control. It is filed as functional.
Series [11] deals with Platelet. Description: Antiplatelet activity in platelet rich plasma (unknown origin) assessed as inhibition of ADP-induced platelet aggregation at 0.8 mM relative to control. The class given is functional.
The test system of series [12] is Platelet. The series is described as follows: Antiplatelet activity in platelet rich plasma (unknown origin) assessed as inhibition of ADP-induced platelet aggregation at 3.2 mM relative to control. It is filed as functional.
The nature of series [13]: Toxicity in ICR mouse assessed mouse mortality at 2000 mg/kg, po administered as single dose via gavage treated on day 1 and measured daily up to 14 days. The class given is organism-based. As to conditions: in vivo, 336 h. In a few lines:
(§2)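 Mice of both sexes, 7 weeks old, were randomized and given one oral gavage dose on day 1. Dose levels were 500, 1000, 2000, 3000, 4000 or 5000 mg/kg, or 2000, 4000 and 5000 mg/kg, with n = 10 per group. Behaviour, health and mortality were checked daily for 14 days, and total deaths were counted on day 14. LD50 was calculated with 95% confidence limits.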

Series [14] is described as follows: Drug metabolism in Sprague-Dawley rat plasma after 0.5 hrs by HPLC analysis. As to conditions: read-out: Drug metabolism. It is filed as ADME, cell-free. In a few lines: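 100 mM DMSO stock was diluted 1:1000 into SD rat plasma, in triplicate. Incubated with shaking at 37 °C for 0–24 h, then stopped with three volumes of acetonitrile and centrifuged.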
Series [15] relates to 3T3-L1. Description: Inhibition of ROS production in TNF-alpha-induced insulin resistant mouse 3T3L1 cells at 10 uM after 48 hrs by DCFH-DA dye-based fluorescence assay. It is filed as functional, cell-based.
In series [16] the test system is 3T3-L1. The series is described as follows: Inhibition of ROS production in TNF-alpha-induced insulin resistant mouse 3T3L1 cells at 10 uM after 48 hrs in presence of nitric oxide scavenger C-PTIO by DCFH-DA dye-based fluorescence assay. The class given is functional, cell-based.
Series [17] is described as follows: Metabolic stability in Sprague-Dawley rat plasma after 0.5 hrs by HPLC analysis. The class given is ADME, cell-free. An outline of the steps: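 Compound (100 μM final; 100 mM DMSO stock diluted 1:1000) was incubated in triplicate in SD rat plasma at 37 °C with shaking for 0–24 h. Acetonitrile (3 volumes) was added, samples centrifuged and supernatants run on HPLC. Gradient was ammonium acetate pH 3.5/acetonitrile, 1.0 mL/min, detection at 254 nm.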

In series [18] the test system is Mus musculus. Description: Cardioprotective activity in db/db BKS.Cg-Dock7m +/+ Leprdb/J mouse assessed as decrease in serum cTnI level at 27 umol/kg, po administered as daily dose via gavage for 18 days by ELISA. It is filed as functional, organism-based. An outline of the steps:
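db/db mice were gavaged daily for 18 days in 0.5% CMC-Na, with vehicle-treated model and C57BL/6 control groups. Tail vein blood was collected and serum TNF-α and cTnI measured by commercial ELISA kits. Six individual experiments, mean ± SD, one-way ANOVA.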
(In general: ELISA stands for enzyme-linked immunosorbent assay.)

Series [19] has as its system Platelet. The series is described as follows: Antiplatelet activity in platelet rich plasma (unknown origin) assessed as inhibition of arachidonic acid-induced platelet aggregation at 2 mM relative to control. It is filed as functional.
For series [20], the system named is Platelet. Description: Antiplatelet activity in platelet rich plasma (unknown origin) assessed as inhibition of ADP-induced platelet aggregation at 8 mM relative to control. The class given is functional.
The nature of series [21]: Toxicity in ICR mouse assessed mouse mortality at 500 mg/kg, po administered as single dose via gavage treated on day 1 and measured daily up to 14 days. It is filed as organism-based. As to conditions: in vivo, 336 h. In a few lines:
as §2

The subject of series [22] is 3T3-L1. Description: Inhibition of MDA level in TNF-alpha-induced insulin resistant mouse 3T3L1 cells 10 uM after 48 hrs. The class given is functional, cell-based. An outline of the steps:
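3T3-L1 preadipocytes were differentiated, and mature adipocytes made insulin resistant with TNF-α (4 ng/mL) daily for 4 days. Cells were then treated in triplicate for 48 h, with or without 20 μM C-PTIO. Lysate GSH, SOD and MDA were measured with kits. Three experiments, mean ± SD.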

SMILES strings stand for the structures. Active and inactive are the calls of the source. The rule behind the calls is not given here.

`CCN(CC)/[N+]([O-])=N/OCOC(=O)/C=C/c1ccc(OC(=O)OCN2C(=O)SC(Cc3ccc(OCCN(C)c4ccccn4)cc3)C2=O)c(OC)c1` (configuration not stated): the remaining at 16 h in series [1] was 85.8%. For the same compound, in series [2], the remaining at 4 h was 96.9%. Moreover, the remaining at 2 h in series [3] was 97.7%; in series [8] it was 85.3%. Besides, the outcome in the series on Mus musculus [4], in the series on Mus musculus [5] and in the series on 3T3-L1 [6] was Active. The remaining at 6 h in series [7] was 93.6%. For the same compound, the Activity entry in [9] and in series [13] was “Non-Toxic” in each case. Further, the inhibition at 200 µM in the series on Platelet [10] stood at 30.2%. For the same compound, the inhibition at 800 µM in the series on Platelet [11] was found to be 26.2%. The inhibition at 3200 µM with Platelet [12] came out at 57.3%. For the same compound, the metabolised at 0.5 h in series [14] is 23%.
`CN(CCOc1ccc(CC2SC(=O)NC2=O)cc1)c1ccccn1` (configuration not stated) [ROSIGLITAZONE]: the inhibition entry in the series with 3T3-L1 [15] and with 3T3-L1 [22] was “Active” throughout. Moreover, the inhibition result in the series on 3T3-L1 [16] is “inactive”. Besides, the Stability in [17] is recorded as 20%. In addition, the outcome with Mus musculus [18] was Active. Besides, the inhibition at 2000 µM in the series on Platelet [19] is 28%. The inhibition at 8000 µM in the series with Platelet [20] turned out to be 64%. Also, in series [21], the Activity result is on record as “Non-Toxic”.

The term inhibition denotes how much of the control response was suppressed.
